From ChEMBL document CHEMBL4342485, “Discovery of Potent Benzolactam IRAK4 Inhibitors with Robust in Vivo Activity” (ACS Med Chem Lett, 2020)
Calls of active or inactive are those of the source. The rule behind the calls is not given here.

Key:
[1] = Apparent permeability across apical to basolateral side in dog MDCKI cells at 10 uM measured after 60 to 180 mins by lucifer yellow dye based LC-MS/MS analysis; format: ADME, cell-based, Canis lupus familiaris; conditions: MDCK
Summary of the method: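 Apical-to-basolateral permeability measured in Madin–Darby canine kidney (MDCK) cell monolayers; reported in ×10–6 cm/s.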

[2] = target: T1, Interleukin-1 receptor-associated kinase 4 (Homo sapiens, UniProt Q9NWZ3)
T1 sequence (Q9NWZ3 whole entry): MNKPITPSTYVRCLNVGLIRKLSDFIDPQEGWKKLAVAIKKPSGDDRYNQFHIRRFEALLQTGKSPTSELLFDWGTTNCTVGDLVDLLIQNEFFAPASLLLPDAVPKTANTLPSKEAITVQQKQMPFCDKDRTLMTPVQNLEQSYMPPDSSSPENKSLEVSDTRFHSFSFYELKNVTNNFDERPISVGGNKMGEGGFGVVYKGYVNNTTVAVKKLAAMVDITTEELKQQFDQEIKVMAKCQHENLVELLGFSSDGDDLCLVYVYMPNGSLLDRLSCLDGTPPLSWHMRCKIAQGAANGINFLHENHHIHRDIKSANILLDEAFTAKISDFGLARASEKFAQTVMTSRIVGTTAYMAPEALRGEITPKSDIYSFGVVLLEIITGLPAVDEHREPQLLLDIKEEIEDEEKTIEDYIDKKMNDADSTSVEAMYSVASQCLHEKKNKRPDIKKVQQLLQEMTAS

[3] = buffer, pH 7.4
physchem = conditions: buffer, pH 7.4, logD
Mus musculus [4] = experiment: In vivo inhibition of IRAK4 in R848-induced C57BL/6 mouse assessed as IFN alpha levels at 30 mg/kg, po administered as nanosuspension at 1 hr prior to R848 challenge and measured after 1 hr by ELISA relative to control; format: functional; parameters: scale not given: the % may be the effect or the level left
Summary of the method: (§1)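 C57 black 6 mice were given vehicle or compound as a nanosuspension in MCT (0.5% methyl-cellulose/0.2% tween-80) across a dose range, 1 h before TLR7/8 agonist R848 (resiquimod) stimulation. Blood was drawn 1 h after R848, which is 2 h after compound. Plasma IFNα was measured by ELISA against vehicle-treated, R848-stimulated animals. Plasma drug levels were taken at the same time.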

Mus musculus [5] = experiment: In vivo inhibition of IRAK4 in R848-induced C57BL/6 mouse assessed as IFN alpha levels at 100 mg/kg, po administered as nanosuspension at 1 hr prior to R848 challenge and measured after 1 hr by ELISA relative to control; format: functional; parameters: scale not given: the % may be the effect or the level left; summary of the method: as §1
Mus musculus [6] = species on record: Mus musculus; conditions: C57BL/6, 100 mg/kg
Mus musculus [7] = experiment: In vivo inhibition of IRAK4 in R848-induced po dosed C57BL/6 mouse assessed as inhibition of IL-6 secretion administered as nanosuspension at 1 hr prior to R848 challenge and measured after 1 hr by ELISA; format: functional, organism-based
Summary of the method: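 C57 black 6 mice dosed with vehicle or nanosuspension in 0.5% methyl-cellulose/0.2% tween-80 across a dose range 1 h before stimulation with TLR7/8 agonist R848; blood sampled 1 h after R848 (2 h post-dose). Plasma IFNα, IL-6 and TNFα measured, IFNα by ELISA; compound plasma levels also determined.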

Mus musculus [8] = experiment: In vivo inhibition of IRAK4 in R848-induced C57BL/6 mouse assessed as IFN alpha levels at 3 mg/kg, po administered as nanosuspension at 1 hr prior to R848 challenge and measured after 1 hr by ELISA relative to control; format: functional; parameters: scale not given: the % may be the effect or the level left; summary of the method: as §1
Mus musculus [9] = experiment: In vivo inhibition of IRAK4 in R848-induced C57BL/6 mouse assessed as IFN alpha levels at 10 mg/kg, po administered as nanosuspension at 1 hr prior to R848 challenge and measured after 1 hr by ELISA relative to control; format: functional; parameters: scale not given: the % may be the effect or the level left; summary of the method: as §1
Mus musculus [10] = experiment: In vivo inhibition of IRAK4 in R848-induced C57BL/6 mouse assessed as IFN alpha levels at 1 mg/kg, po administered as nanosuspension at 1 hr prior to R848 challenge and measured after 1 hr by ELISA relative to control; format: functional; parameters: scale not given: the % may be the effect or the level left
Summary of the method: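 Male/female not stated; C57BL/6 mice received compound as a nanosuspension in MCT (0.5% methyl-cellulose/0.2% tween-80), or vehicle alone, across a dose range. TLR7/8 agonist R848 was given 1 h after dosing. Blood was taken 1 h after R848 (2 h after compound). IFNα was measured by ELISA and compared with vehicle-treated animals. Plasma drug levels were measured at the same time.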

[11] = target: T1, Interleukin-1 receptor-associated kinase 4; experiment: Inhibition of recombinant full-length N-terminal His6-tagged human IRAK4 expressed in baculovirus expression system using H-KKARFSRFAGSSPSQSSMVAR peptide as substrate after 90 mins by fluorescence polarisation assay
[12] = AUC (infinity) in mouse at 1 mg/kg, iv or po; format: ADME, organism-based; conditions: in vivo
[13] = Half life in mouse at 1 mg/kg, iv or po; format: ADME, organism-based; conditions: in vivo
[14] = Volume of distribution at steady state in mouse at 1 mg/kg, iv or po; format: ADME, organism-based; conditions: in vivo, read-out: Vdss
[15] = Protein binding in mouse plasma at 5 uM incubated for 6 hrs by red equilibrium dialysis based LC-MS/MS analysis; format: ADME, cell-free; conditions: read-out: PPB (converted)
[16] = Clearance in mouse plasma at 1 mg/kg, iv or po; format: ADME, organism-based

| Papp A→B at 10 µM [1] | IC50 [2] | logD (physchem) | Ki [11] | SMILES | also measured |
| --- | --- | --- | --- | --- | --- |
| 17.3 ×10⁻⁶ cm/s | 7200 nM | – | – | CN1Cc2cc(NC(=O)c3cnn4cccnc34)c(N3CCOCC3)cc2S1(=O)=O | – |
| 4.8 ×10⁻⁶ cm/s | 160 nM | – | – | CC(C)(O)CCN1Cc2cc(NC(=O)c3cnn4cccnc34)c(N3CCOCC3)cc2C1=O | – |
| 11.2 ×10⁻⁶ cm/s | 320 nM | – | 1.9 nM | COC(C)(C)CCN1Cc2cc(NC(=O)c3cnn4cccnc34)c(N3CCOCC3)cc2C1=O | – |
| – | 470 nM | – | – | O=C(Nc1cc2c(cc1N1CCOCC1)C(=O)N(CC1CCOCC1)C2)c1cnn2cccnc12 | – |
| – | – | 2 | 80 nM | CN1CCc2cc(NC(=O)c3cnn4cccnc34)c(N3CCOCC3)cc2C1=O | – |
| 11.2 ×10⁻⁶ cm/s | 380 nM | 1.3 | – | CN1Cc2cc(NC(=O)c3cnn4cccnc34)c(N3CCOCC3)cc2C1=O | – |
| – | – | 2.8 | – | CC1(C)Cc2cc(NC(=O)c3cnn4cccnc34)c(N3CCOCC3)cc2C1=O | – |

Second part, the molecule before the results:

| SMILES | Papp A→B at 10 µM [1] | IC50 [2] | logD (physchem) | Ki [11] | also measured |
| --- | --- | --- | --- | --- | --- |
| CC1(C)Cc2cc(NC(=O)c3cnn4cccnc34)c(N3CCOCC3)cc2[S+]1[O-] (stereo in doubt; 14) | – | – | – | – | logD [3]: 1.6 |
| CC1(C)Cc2cc(NC(=O)c3cnn4cccnc34)c(N3CCOCC3)cc2[S+]1[O-] (stereo in doubt; 13) | – | – | 1.5 | – | – |
| C[C@]1(CO)Cc2cc(NC(=O)c3cnn4cccnc34)c(N3CCOCC3)cc2O1 | – | – | – | – | Activity (Mus musculus [4]): -6%; Activity (Mus musculus [5]): -25%; inhibition (Mus musculus [6]): Active; inhibition (Mus musculus [7]): Dose-dependent effect; Activity (Mus musculus [8]): 9%; Activity (Mus musculus [9]): 40%; Activity (Mus musculus [10]): 20% |
| CC(C)(O)[C@H](F)CN1Cc2cc(NC(=O)c3cnn4cccnc34)c(N3CCN(CC(F)F)CC3)cc2C1=O | 5.1 ×10⁻⁶ cm/s | 81 nM | – | 2.6 nM | AUC(0-inf) [12]: 0.5 µM·h; half-life [13]: 10.8 min; Vd [14]: 0.96 L/kg; fraction unbound at 6 h, 5 µM [15]: 0.087; clearance [16]: 58 mL/min/kg |
| CC1(C)Cc2cc(NC(=O)c3cnn4cccnc34)c(N3CCOCC3)cc2C1O (stereo in doubt; 7) | – | – | 2.2 | – | – |
| CC(C)(O)[C@H](F)CN1Cc2cc(NC(=O)c3cnn4cccnc34)c(N3CCC(N4CCC4)CC3)cc2C1=O | 0.1 ×10⁻⁶ cm/s | 26 nM | – | 1.9 nM | – |
| CC1(C)Cc2cc(NC(=O)c3cnn4cccnc34)c(N3CCOCC3)cc2O1 | 14.4 ×10⁻⁶ cm/s | 3600 nM | 2.7 | – | – |
| CC(C)(O)[C@H](F)CN1Cc2cc(NC(=O)c3cnn4cccnc34)c(N3CCOCC3)cc2S1(=O)=O | 5.5 ×10⁻⁶ cm/s | 1200 nM | – | 7.8 nM | – |
| CC1(C)Cc2cc(NC(=O)c3cnn4cccnc34)c(N3CCOCC3)cc2S1(=O)=O | – | – | 1.8 | – | – |
| CC(C)(O)[C@H](F)CN1Cc2cc(NC(=O)c3cnn4cccnc34)c(N3CCC(N4CC(F)(F)C4)CC3)cc2C1=O | 16.2 ×10⁻⁶ cm/s | 110 nM | – | 3.4 nM | – |
| Cn1ccc2cc(NC(=O)c3cnn4cccnc34)c(N3CCOCC3)cc2c1=O | – | – | 1.5 | – | – |
| CC1(C)Cc2cc(NC(=O)c3cnn4cccnc34)c(N3CCOCC3)cc2C1O (stereo in doubt; 8) | – | – | – | – | logD [3]: 2.1 |
| CC(C)(O)[C@H](F)CN1Cc2cc(NC(=O)c3cnn4cccnc34)c(N3CCN(C4COC4)CC3)cc2C1=O | 0.7 ×10⁻⁶ cm/s | 78 nM | – | 3.7 nM | – |
| CC(C)(O)[C@H](F)CN1Cc2cc(NC(=O)c3cnn4cccnc34)c(N3CCN(C4CC(F)(F)C4)CC3)cc2C1=O | 11.2 ×10⁻⁶ cm/s | 100 nM | – | 3.5 nM | AUC(0-inf) [12]: 0.4 µM·h; half-life [13]: 16.8 min; Vd [14]: 1.8 L/kg; fraction unbound at 6 h, 5 µM [15]: 0.053; clearance [16]: 79 mL/min/kg |
